Assay results as given in ChEMBL document CHEMBL1144767, “Characterization of chemical libraries for luciferase inhibitory activity” (J Med Chem, 2008).
Active and inactive are the calls of the source. No cut-off for these calls is given here.

Columns and labels:
[1] = target: T1, Luciferin 4-monooxygenase (Photinus pyralis, UniProt P08659); experiment: Inhibition of Photinus pyralis luciferase by Easy lite assay
How it was run: (§1)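 Detection by 2 µL of EasyLite or Kinase-Glo reagent (Kinase-Glo containing P. pennsylvanica luciferase). 1536-well luminescence. 16 two-fold concentrations, duplicate wells, repeated on two or three days.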

[2] = target: T1, Luciferin 4-monooxygenase; experiment: (§2) Inhibition of Photinus pyralis luciferase by Steady-Glo reporter gene assay
How it was run: (§3)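 5 nM purified P. pyralis luciferase in SteadyGlo or BrightGlo reporter-gene reagent; no extra ATP or D-luciferin added. 1536-well luminescence. Curves from 16 two-fold concentrations in duplicate, repeated on two or three separate days.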

[3] = target: T1, Luciferin 4-monooxygenase; experiment: Inhibition of Photinus pyralis luciferase
[4] = target: T1, Luciferin 4-monooxygenase; experiment: Inhibition of Photinus pyralis luciferase by PK-Light assay
[5] = target: T1, Luciferin 4-monooxygenase; experiment: (§4) Inhibition of Photinus pyralis luciferase by BrightGlo reporter gene assay; how it was run: as §3
[6] = target: T2, Luciferin 4-monooxygenase (Photuris pensylvanica, UniProt Q27757); experiment: (§5) Inhibition of luciferase Photuris pennsylvanica by Promega Kinase-Glo assay; how it was run: as §1
T2 sequence (Q27757 whole entry): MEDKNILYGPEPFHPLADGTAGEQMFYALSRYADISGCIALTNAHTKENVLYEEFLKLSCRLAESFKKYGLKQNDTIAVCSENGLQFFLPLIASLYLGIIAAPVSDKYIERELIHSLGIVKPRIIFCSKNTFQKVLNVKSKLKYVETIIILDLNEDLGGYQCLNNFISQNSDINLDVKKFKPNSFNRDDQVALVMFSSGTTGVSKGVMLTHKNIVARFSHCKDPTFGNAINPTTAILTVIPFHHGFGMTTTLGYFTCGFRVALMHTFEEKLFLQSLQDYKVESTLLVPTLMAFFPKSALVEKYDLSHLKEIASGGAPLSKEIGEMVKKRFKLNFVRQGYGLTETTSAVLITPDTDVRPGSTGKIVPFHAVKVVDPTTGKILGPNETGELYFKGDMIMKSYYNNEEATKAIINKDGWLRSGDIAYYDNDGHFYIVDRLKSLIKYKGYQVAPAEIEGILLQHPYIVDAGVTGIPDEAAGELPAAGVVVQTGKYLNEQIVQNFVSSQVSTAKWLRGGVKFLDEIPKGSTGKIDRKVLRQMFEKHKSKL

[7] = target: T3, Luciferin 4-monooxygenase (Photuris pensylvanica) (UniProt Q27757); experiment: as §5; how it was run: as §1
T3 sequence (whole entry): T2 sequence (Q27757 whole entry)

[8] = Inhibition of Renilla reniformis luciferase
[9] = target: Luciferin 4-monooxygenase (Photinus pyralis) (UniProt P08659); experiment: Inhibition of Photinus pyralis luciferase at 3 uM
[10] = target: Luciferin 4-monooxygenase (Photinus pyralis) (UniProt P08659); experiment: as §2; how it was run: as §3
[11] = target: Luciferin 4-monooxygenase (Photinus pyralis) (UniProt P08659); experiment: as §4; how it was run: as §3
[12] = target: Luciferin 4-monooxygenase (Photinus pyralis) (UniProt P08659); experiment: Inhibition of Photinus pyralis luciferase at 1 uM

Sequence of Luciferin 4-monooxygenase (Photinus pyralis) (P08659 whole entry): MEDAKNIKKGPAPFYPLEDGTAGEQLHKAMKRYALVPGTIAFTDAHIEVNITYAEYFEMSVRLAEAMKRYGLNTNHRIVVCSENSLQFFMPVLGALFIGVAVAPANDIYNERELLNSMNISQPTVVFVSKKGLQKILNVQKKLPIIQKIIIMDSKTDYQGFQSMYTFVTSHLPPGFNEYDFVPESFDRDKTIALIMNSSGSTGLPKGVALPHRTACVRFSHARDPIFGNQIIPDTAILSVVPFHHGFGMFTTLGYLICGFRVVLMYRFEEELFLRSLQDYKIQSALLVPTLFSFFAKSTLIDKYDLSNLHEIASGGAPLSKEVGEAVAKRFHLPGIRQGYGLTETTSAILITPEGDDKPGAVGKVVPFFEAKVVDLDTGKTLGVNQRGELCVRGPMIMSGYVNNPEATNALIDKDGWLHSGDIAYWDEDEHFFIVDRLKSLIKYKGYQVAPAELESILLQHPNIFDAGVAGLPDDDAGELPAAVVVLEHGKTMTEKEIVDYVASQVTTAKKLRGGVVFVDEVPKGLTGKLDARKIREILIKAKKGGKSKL
T1 sequence (P08659 whole entry): as above

Compound: COc1ccc(C(=O)NC(=O)Nc2cc(C)ccn2)cc1
- IC50 [1]: 0.37 µM
- IC50 [2]: 1.2 µM
- IC50 [3]: 0.41 µM
- IC50 [4]: 0.98 µM
- IC50 [5]: 1 µM
- IC50 [6]: 6.9 µM

Compound: O=C(N/N=C/c1ccccc1O)c1ccccc1O
- IC50 [1]: 3.6 µM
- IC50 [2]: 20 µM
- IC50 [3]: 0.8 µM
- IC50 [4]: 2.5 µM
- IC50 [5]: 2.6 µM
- Activity [7]: inactive

Compound: CN(C)c1ccc(N/C=C\C(=O)c2ccccc2)cc1
- IC50 [1]: 0.4 µM
- IC50 [2]: 0.6 µM
- IC50 [3]: 0.21 µM
- IC50 [8]: 11 µM
- IC50 [4]: 0.6 µM
- IC50 [5]: 0.7 µM
- IC50 [6]: 3.2 µM

Compound: COc1ccc(-c2cc3ccc(OCc4nn[nH]n4)cc3oc2=O)cc1
- IC50 [1]: 3.2 µM
- IC50 [2]: 10 µM
- IC50 [3]: 1.1 µM
- inhibition [9]: 100%
- IC50 [4]: 5.4 µM
- IC50 [5]: 13.3 µM
- Activity [7]: inactive

Compound: CC(C)(C)C(=O)Nc1ccc(NC(=O)c2cccc(O)c2)nc1
- IC50 [1]: 0.8 µM
- IC50 [2]: 0.8 µM
- IC50 [3]: 0.7 µM
- IC50 [4]: 5 µM
- IC50 [5]: 7.2 µM
- IC50 [6]: > 30 µM

Compound: CCOc1ccc(-c2cc(C(=O)N3CCN(C)CC3)c3ccccc3n2)cc1
- IC50 [1]: 1.1 µM
- Activity [10]: inactive
- IC50 [3]: 1.3 µM
- IC50 [8]: > 25 µM
- IC50 [4]: 2.4 µM
- Activity [11]: inactive
- IC50 [6]: > 50 µM

Compound: CCN(CC)c1ccc2cc(-c3nc4ccccc4n3C)c(=O)oc2c1
- inhibition [12]: 28%

Compound: C[C@@H](C(=O)O)c1ccc(N2Cc3ccccc3C2=O)cc1 [(R)-INDOPROFEN]
- IC50 [1]: 3.6 µM
- IC50 [2]: 10 µM
- IC50 [3]: 0.2 µM
- IC50 [4]: 4.7 µM
- IC50 [5]: 5.3 µM
- IC50 [6]: > 50 µM

Compound: O=C(/C=C\Nc1ccccn1)c1ccc(Cl)cc1
- IC50 [1]: 4.7 µM
- IC50 [2]: 0.5 µM
- IC50 [3]: 2 µM
- IC50 [4]: 4.1 µM
- IC50 [5]: 1.2 µM
- Activity [7]: inactive

Compound: c1ccc(-c2noc(-c3ccc4ccccc4c3)n2)cc1
- IC50 [1]: 2.1 µM
- IC50 [2]: 1.4 µM
- IC50 [3]: 0.4 µM
- IC50 [4]: 1.6 µM
- IC50 [5]: 2.6 µM
- Activity [7]: inactive

Compound: COc1ccc2nc(NC(=O)c3ccoc3C)sc2c1
- IC50 [1]: 4.5 µM
- IC50 [2]: 10.3 µM
- IC50 [3]: 1.2 µM
- IC50 [4]: 2.1 µM
- IC50 [5]: 5.9 µM
- IC50 [6]: 3.6 µM

Compound: Cc1cccc(C#Cc2ccccc2)n1
- IC50 [1]: 7.4 µM
- IC50 [2]: > 100 µM
- IC50 [3]: 4.7 µM
- IC50 [4]: 6.6 µM
- IC50 [5]: 30 µM
- Activity [7]: inactive

Compound: CCOc1ccc2nc(NC(=O)c3ccoc3C)sc2c1
- IC50 [1]: 5.7 µM
- IC50 [2]: 3.6 µM
- IC50 [3]: 0.65 µM
- IC50 [4]: 4.2 µM
- IC50 [5]: 4 µM
- IC50 [6]: 3.8 µM

Compound: c1ccc(-c2noc(-c3ccc4ccccc4c3)n2)nc1
- IC50 [1]: 0.22 µM
- IC50 [2]: 0.2 µM
- IC50 [3]: 0.1 µM
- IC50 [8]: 25 µM
- IC50 [4]: 0.22 µM
- IC50 [5]: 0.2 µM
- IC50 [6]: 11.3 µM

Compound: CN(C)c1ccc(/C=C2\C(=O)Nc3ccccc32)cc1
- IC50 [8]: 19 µM
- Activity [7]: inactive

Compound: Cc1ccc2nc(NC(=O)c3cccs3)sc2c1
- IC50 [1]: 1.7 µM
- IC50 [2]: 6.9 µM
- IC50 [3]: 0.5 µM
- IC50 [4]: 1.4 µM
- IC50 [5]: 6.7 µM
- IC50 [6]: > 50 µM

Compound: Cc1cccc(/C=C/c2ccccc2)n1
- IC50 [1]: 11 µM
- IC50 [2]: > 100 µM
- IC50 [3]: 4.3 µM
- IC50 [4]: 17 µM
- IC50 [5]: 24 µM
- IC50 [6]: > 50 µM

Compound: CCOC(=O)N1CCN(C(=O)c2cc(-c3ccc(OCC)cc3)nc3ccccc23)CC1
- IC50 [1]: 1 µM
- Activity [10]: inactive
- IC50 [3]: 0.9 µM
- IC50 [8]: 20 µM
- IC50 [4]: 1.4 µM
- Activity [11]: inactive
- IC50 [6]: > 50 µM

Compound: CCOc1ccc(-c2cc(C(=O)N3CCN(c4ccccn4)CC3)c3ccccc3n2)cc1
- Activity [10]: inactive
- IC50 [8]: 11 µM
- Activity [11]: inactive

Compound: CN1CCN(C(=O)COc2ccc(-c3nc4ccccc4s3)cc2)CC1
- IC50 [1]: 0.4 µM
- IC50 [2]: 1 µM
- IC50 [3]: 0.3 µM
- IC50 [4]: 0.9 µM
- IC50 [5]: 6.5 µM
- Activity [7]: inactive

Compound: CCOc1ccc(-c2cc(C(=O)N3CCC4(CC3)OCCO4)c3ccccc3n2)cc1
- IC50 [1]: 1 µM
- Activity [10]: inactive
- IC50 [3]: 0.7 µM
- IC50 [8]: 11 µM
- IC50 [4]: 1.4 µM
- Activity [11]: inactive
- IC50 [6]: > 50 µM
